Reference: ChEMBL document CHEMBL2040752, “Synthesis and effects of some novel tetrahydronaphthalene derivatives on proliferation and nitric oxide production in lipopolysaccharide activated Raw 264.7 macrophages” (Eur J Med Chem, 2011)
The source made the active and inactive calls. The rule behind the calls is not given here.

Legend:
[1] = system: RAW264.7; test: Inhibition of nitrite level in LPS-induced mouse RAW264.7 cells at 50 uM by Griess assay relative to LPS treated control; format: functional
Outline: (§1)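 RAW 264.7 cells (4 ×10⁴ per well) pre-incubated with compound for 1 h, then stimulated with LPS ([…]) for 20 h. Supernatant mixed 1:1 with Griess reagent (1% sulfanilamide, 0.1% naphthylethylenediamine dihydrochloride, 2% phosphoric acid) for 10 min at room temperature, read at 550 nm against a NaNO₂ standard curve. Nitrite in the LPS-only group is set as 100%; % inhibition given as mean ± value.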

[2] = system: RAW264.7; test: Inhibition of nitrite level in LPS-induced mouse RAW264.7 cells at 5 uM by Griess assay relative to LPS treated control; format: functional; outline: as §1
[3] = system: RAW264.7; test: Cytotoxicity against mouse RAW264.7 cells at 50 uM by MTT assay; format: cell-based; settings: raw264.7, 50 µM
Outline: (§2)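 RAW 264.7 macrophages (4 ×10⁴ per well) pretreated with compound for 1 h, then held with or without LPS ([…]) for 20 h. After the supernatant was removed for nitrite assay, cells got 0.5 mg/mL MTT for 1 h at 37 °C. Formazan was dissolved in DMSO for at least 2 h in the dark and read at 550 nm; data are absorbance, mean ± S.D.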

[4] = system: RAW264.7; test: Cytotoxicity against mouse RAW264.7 cells at 5 uM by MTT assay; format: cell-based; settings: raw264.7, 5 µM; outline: as §2

Row | Compound | inhibition at 50 µM [1] [%] | inhibition [2] | inhibition [1] | Activity [3] | inhibition at 5 µM [2] [%] | Activity [4]
1 | CCOC(=O)N1CCC(NC(=O)c2ccc3c(c2)C(C)(C)CCC3(C)C)CC1 | 30 | inactive | – | – | – | –
2 | COc1ccc(CCCC(=O)Nc2cc3c(cc2C)C(C)(C)CCC3(C)C)cc1OC | – | inactive | inactive | Toxic | – | –
3 | CC1(C)CCC(C)(C)c2cc(C(=O)Nc3cc[nH]c(=O)n3)ccc21 | 21.1 | – | – | Toxic | 11.5 | –
4 | CC1(C)CCC(C)(C)c2cc(C(=O)Nc3cccc4ccccc34)ccc21 | 5.7 | – | – | – | 10.5 | –
5 | O=C(O)/C=C/c1ccc(O)c(O)c1 [CAFFEIC ACID] | 44.2 | – | – | Non-toxic | 23.2 | Non-toxic
6 | CC1(C)CC(N)CC(C)(C)N1[O] [TEMPAMINE] | 45.6 | – | – | Non-toxic | 26.9 | Non-toxic
7 | O=C(O)CCCCC1CCSS1 (stereo not drawn) [LIPOIC ACID, ALPHA] | 46 | – | – | Non-toxic | 25.2 | Non-toxic
8 | CC(=O)Oc1c(C)c(C)c2c(c1C)CCC(C)(C(=O)Nc1cc3c(cc1C)C(C)(C)CCC3(C)C)O2 (stereo not drawn) | 4.4 | – | – | – | 15.8 | –
9 | CC1(C)CCC(C)(C)c2cc(C(=O)Nc3nc4ccccc4[nH]3)ccc21 | 45.7 | – | – | Non-toxic | 15.6 | Non-toxic
10 | CC1(C)CCC(C)(C)c2cc(C(=O)NN3CCOCC3)ccc21 | 34.3 | – | – | Toxic | 5.8 | –
11 | CC1(C)CCC(C)(C)c2cc(C(=O)NC3CCN(Cc4ccccc4)CC3)ccc21 | 22.5 | – | – | Non-toxic | 21 | Non-toxic
12 | CC1(C)CCC(C)(C)c2cc(C(=O)NCc3ccc(F)cc3F)ccc21 | 7.7 | inactive | – | Toxic | – | –
13 | CC1(C)CCC(C)(C)c2cc(C(=O)NN3CCCCC3)ccc21 | 10.5 | inactive | – | Toxic | – | –
14 | CC1(C)CCC(C)(C)c2cc(C(=O)NN3CCCCCC3)ccc21 | 43.6 | – | – | Toxic | 25.7 | –
15 | CC1(C)CCC(C)(C)c2cc(C(=O)NCc3ccccc3)ccc21 | 15.9 | inactive | – | – | – | –
16 | CC1(C)CCC(C)(C)c2cc(C(=O)NC3CC(C)(C)N([O])C(C)(C)C3)ccc21 | 59.2 | – | – | Toxic | 18.2 | –
17 | CC1=C(/C=C/C(C)=C/C=C/C(C)=C/C(=O)O)C(C)(C)CCC1 [TRETINOIN] | 66 | – | – | Non-toxic | 57.2 | Non-toxic

Row | Compound | inhibition at 50 µM [1] [%] | inhibition [2] | inhibition [1] | Activity [3] | inhibition at 5 µM [2] [%] | Activity [4]
18 | Cc1cc2c(cc1NC(=O)/C=C/c1ccc(O)c(O)c1)C(C)(C)CCC2(C)C | 46.2 | – | – | Toxic | 23.3 | –
19 | CC1(C)CCC(C)(C)c2cc(C(=O)NC3CC3)ccc21 | 38.2 | – | – | Toxic | 20.5 | –
20 | COc1cc(/C=C/C(=O)Nc2cc3c(cc2C)C(C)(C)CCC3(C)C)ccc1O | 48 | – | – | Toxic | 17.8 | –
21 | Cc1cc2c(cc1NC(=O)c1ccc3c(c1)C(C)(C)CCC3(C)C)C(C)(C)CCC2(C)C | – | inactive | inactive | Toxic | – | Toxic
22 | CC1(C)CC(NC(=O)c2ccc3c(c2)C(C)(C)CCC3(C)C)CC(C)(C)N1 | 42.9 | – | – | Non-toxic | 19.1 | Non-toxic
23 | Cc1cc2c(cc1NC(=O)CCCc1ccccc1)C(C)(C)CCC2(C)C | – | inactive | inactive | Toxic | – | –
24 | COc1cc(/C=C/C(=O)O)ccc1O [FERULATE] | 39.1 | – | – | Non-toxic | 24.8 | Non-toxic
25 | CC1(C)CCC(C)(C)c2cc(C(=O)NCCN3CCOCC3)ccc21 | 40.1 | – | – | Toxic | 14.3 | –
26 | CC1(C)CCC(C)(C)c2cc(C(=O)Nc3ncccn3)ccc21 | 18.6 | inactive | – | – | – | –
27 | Cc1cc2c(cc1NC(=O)C1(C)CCc3c(C)c(O)c(C)c(C)c3O1)C(C)(C)CCC2(C)C (stereo not drawn) | 10.5 | inactive | – | Toxic | – | –
28 | COc1ccc(/C=C/C(=O)Nc2cc3c(cc2C)C(C)(C)CCC3(C)C)cc1OC | 32.8 | – | – | Non-toxic | 24.1 | Non-toxic
29 | Cc1c(C)c2c(c(C)c1O)CCC(C)(C(=O)O)O2 (stereo not drawn) [TROLOX] | 39.3 | – | – | Non-toxic | 33.4 | Non-toxic
30 | CC1(C)CCC(C)(C)c2cc(C(=O)NCc3ccc(Cl)cc3Cl)ccc21 | 6.6 | inactive | – | – | – | –
31 | Cc1cc2c(cc1NC(=O)/C=C/c1ccccc1)C(C)(C)CCC2(C)C | – | inactive | inactive | Toxic | – | –
32 | CC1(C)CCC(C)(C)c2cc(C(=O)Nc3nccs3)ccc21 | 33.5 | inactive | – | Toxic | – | –
33 | Cc1cc2c(cc1NC(=O)CCCC[C@@H]1CCSS1)C(C)(C)CCC2(C)C | 22.8 | – | – | – | 28.5 | –
